According to ChEMBL document CHEMBL1152833, “Synthesis of some novel N4-(naphtha[1,2-d]thiazol-2-yl)semicarbazides as potential anticonvulsants” (Eur J Med Chem, 2009):
The source made the active and inactive calls.

Legend:
[1] = system: Mus musculus; test: Anticonvulsant activity in ip dosed Swiss albino mouse assessed as minimum drug concentration required for inhibition of maximal electroshock-induced seizure in half or more of mouse after 0.5 hrs by MES test; format: functional
Method in brief: (§1)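 Male Swiss albino mice (18–25 g) received compound i.p. at 30, 100 and 300 mg/kg. MES seizures were induced after 0.5 and 4 h, with a drop of 0.9% saline placed in the eye before the electrodes went on. Protection meant abolition of the hind-limb tonic extensor component. The tabulated value is the minimum dose protecting half or more of the mice.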

[2] = system: Mus musculus; test: Anticonvulsant activity against maximal electroshock-induced seizures in Swiss albino mouse at 300 mg/kg, ip after 4 hrs by MES test; format: functional, organism-based; parameters: dose 300 mg/kg; method in brief: as §1
[3] = system: Mus musculus; test: Anticonvulsant activity in ip dosed Swiss albino mouse assessed as minimum drug concentration required for inhibition of pentylenetetrazole-induced seizures in half or more of mouse after 4 hrs by scPTZ test; format: functional
Method in brief: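 Male Swiss albino mice (18–25 g) were dosed i.p. at 30, 100 and 300 mg/kg, examined at 0.5 and 4 h. PTZ 85 mg/kg (CD97) was given and the animals were […]. Protection meant absence of any threshold convulsion, i.e. clonic spasm lasting at least 5 s. The value is the minimum dose active in half or more of the mice.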

[4] = system: Mus musculus; test: Toxicity to Swiss albino mouse assessed as occurrence of myoclonic jerks at 300 mg/kg, ip after 0.5 hrs; format: organism-based; parameters: dose 300 mg/kg, route intraperitoneal; conditions: in vivo
[5] = system: Mus musculus; test: Neurotoxicity in ip dosed Swiss albino mouse assessed as minimum drug concentration required for falling off the rotarod by half or more of mouse after 4 hrs by rotarod test; format: toxicity, organism-based; conditions: in vivo
Method in brief: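 Rotarod test in male Swiss albino mice (18–25 g) after i.p. dosing at 30, 100 and 300 mg/kg, read at 0.5 and 4 h. Mice falling within 30 s in a pre-check were excluded. Neurotoxicity was scored as the minimum dose at which half or more of the mice fell off the rod.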

[6] = system: Mus musculus; test: Neurotoxicity in Swiss albino mouse at 300 mg/kg, ip after 0.5 hrs by rotarod test; format: toxicity, organism-based; parameters: dose 300 mg/kg, route intraperitoneal; conditions: in vivo
Method in brief: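 Male Swiss albino mice (18-25 g) received the compound i.p. at 30, 100 or 300 mg/kg and were tested on the rotarod 0.5 and 4 h later. Mice were pre-checked, and any that fell off within 30 s were excluded. Neurotoxicity was scored as falling off the rod. The value is the minimum dose affecting half or more of the mice.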

Compound: C/C(=N\NC(=O)Nc1nc2c(ccc3ccccc32)s1)c1ccc(C)cc1
- Activity [1]: 300 mg/kg
- Activity [2]: inactive
- Activity [3]: 300 mg/kg
- Activity [4]: Toxic
- Activity [5]: 300 mg/kg
- Activity [6]: Non-toxic
